Reference: ChEMBL document CHEMBL4513216, “Probing the Open Global Health Chemical Diversity Library for Multistage-Active Starting Points for Next-Generation Antimalarials” (ACS Infect Dis, 2020)

Assay: Toxicity liver stage against HepG2, at 10uM
Assay type: cell-based
Set-up: test concentration 10 uM, cell line HepG2-A16-CD81EGFP
Settings: human, HepG2-A16-CD81EGFP cells; read-out: INHIBITION
How it was run: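 Uninfected HepG2-A16-CD81EGFP cells, 3 × 10^3 per well, 1536-well, plated on prespotted compound at 10 μM final, parasite-free screening media added to match infected plates; puromycin 10 μM positive, DMSO 0.5% negative; run in parallel with 48 h PbLuc assay at 37 °C, 5% CO2; viability by CellTiter-Glo luminescence, normalized to controls.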

| SMILES | cytotoxicity at 10 µM |
| --- | --- |
| CCN(Cc1ccc(C#N)cc1F)C(=O)C(C)(C)C | 5.73% |
| COC(=O)c1cccn1C1CCN(C(=O)c2c(C)noc2C)CC1 | -11.4% |
| COc1ccc(Cl)cc1C(=O)NCCNc1cnccn1 | -8.35% |
| CC(C)N1CCC(c2nccnc2Nc2ncccn2)CC1 | -23.7% |
| CCOCC(O)CN1CCN(C(=O)c2ccsc2)CC1 (stereo not given) | 5.42% |
| COCCn1cc(CC(=O)Nc2nc3c(s2)CCC3)c2ccccc21 | 32.8% |
| COc1ccc(F)c(CN2CC(=O)N(c3ccccc3C)CC2C)c1 (stereo not given) | -0.757% |
| c1ccc(Cn2cccn2)c(CN2CCCCC2CCn2ccnc2)c1 (stereo not given) | -12% |
| CC(NC(=O)NCCCc1n[nH]c(N)c1C#N)c1ccc(Cl)cc1 (stereo not given) | -12.5% |
| N#Cc1ccsc1N1CCC(Sc2ncc[nH]2)C1=O (stereo not given) | 2.72% |
| COCc1noc(-c2ccc(N3CCCCC3COC)nc2)n1 (stereo not given) | 1.69% |
| CC(C)n1cc(S(=O)(=O)NCCc2nnc3ccccn23)cn1 | 7.07% |
| O=C(c1ccccn1)N1C[C@H]2CC[C@@H](C1)N(C(=O)CCc1ccsc1)C2 | -12.7% |
| CS(=O)(=O)N1CCC(CSc2ccccc2)C1 (stereo not given) | 1.58% |
| NC(=O)CCNC(=O)NCC1(c2ccccc2Cl)CCC1 | -53.1% |
| O=C(NCc1nnc2n1CCCCC2)N1CCc2sccc2C1 | 0.553% |
| CCN(CC(C)C#N)C(=O)CNc1ccc(F)c(C)c1 (stereo not given) | 17.5% |
| COc1cccc(OCC(=O)NS(=O)(=O)c2ccc(Br)s2)c1 | -16.1% |
| CN1C[C@@H](c2cccc(F)c2)[C@H]2[C@H]1CCCCCN2C(=O)C1CC1 | 4.21% |
| Cc1ccn2c(F)c(C(=O)N3CCC4(CCCN(C)C4=O)C3)nc2c1 (stereo not given) | 2.51% |
| CC1=C(CCN2C[C@H](O)[C@@H](N3CCOCC3)C2)C(C)(C)CCC1 | -0.128% |
| Nc1ccc(-c2cc(O)cc(CCC3CCCCN3)c2)cn1 (stereo not given) | -9.66% |

| SMILES | cytotoxicity at 10 µM |
| --- | --- |
| CCCS(=O)(=O)N1Cc2nccn2CC(CN(C)C)C1 (stereo not given) | -106% |
| CSCCCN1CCCC(Cn2ccnc2)C1 (stereo not given) | 5.07% |
| CCN1C(=O)CCC12CCN(S(=O)(=O)c1ccccc1)CC2 | -4.9% |
| CCOc1cccc(CNCc2ccc(NC(=O)NC(C)C)cc2)c1 | -11.5% |
| Cc1cc(CN(C)CCC(O)c2ccccc2)no1 (stereo not given) | 0.238% |
| NC(=O)c1ccc(CNC(=O)Nc2cn[nH]c2)cc1 | -20.4% |
| Cn1cnnc1CNC(=O)Nc1cc(C(F)(F)F)c[nH]c1=O | -3.2% |
| COCCN1C(=O)[C@@H]2CC[C@H]1CN(Cc1nnc(-c3ccccc3)o1)C2 | -4.94% |
| CNc1snc(C)c1C(=O)NC(C)CC(=O)c1cccs1 (stereo not given) | -0.227% |
| CCC(CCNC(=O)c1cc(C2CC2)nc2c1cnn2C)n1cccn1 (stereo not given) | 2.04% |
| COC1CC2(CCN(Cc3nccn3C)CC2)C1 | -133% |
| O[C@@]1(CN2CCN(Cc3ccncc3)CC2)CCCN2CCCC[C@@H]21 | 8.91% |
| CCc1nnc2n1CCN(C(=O)C(C)Oc1ccc(C#N)cc1)C2 (stereo not given) | -7.04% |
| Cc1ccc(C(=O)N2[C@@H]3CC[C@H]2CC(=O)N(C)C3)c(=O)[nH]1 | 4.23% |
| COc1cccc(N2CCN(Cc3ccc(NC(C)=O)cc3)CC2=O)c1 | -15.4% |
| Cc1nn(C)c(Cl)c1C1CCCN1C(=O)c1cc(Cl)c[nH]1 (stereo not given) | -6.83% |
| O=C(NCCN1CCOCC1)N(Cc1ccoc1)C1CCCCC1 | -0.315% |
| Cc1cccc(C(=O)N2CCC[C@]3(C[C@@H](OCC4CC4)CO3)C2)n1 | -82.9% |
| Cc1cnc(N2CCC[C@@H]3CN(S(C)(=O)=O)C[C@@H]32)nc1 | 9.34% |
| CCCC(NC(=O)c1ccccc1Br)c1nnn[nH]1 (stereo not given) | -1.8% |
| CCCNC(=O)Cn1cc(C#N)c(=O)c2cc(Br)ccc21 | -0.842% |
| CCc1[nH]c(C2(N)CCCC2)nc(=O)c1C | -1.29% |

| SMILES | cytotoxicity at 10 µM |
| --- | --- |
| Cc1ccsc1CNC(=O)c1ccc(N2CCOC2=O)cc1 | 22.2% |
| COc1ccc(Cl)cc1CNCCCn1ccnc1 | 8.32% |
| CC(C)C(NC(=O)Nc1ccccn1)c1cccs1 (stereo not given) | 2.27% |
| c1cc(CO[C@@H]2CC[C@H]3[C@H]2OCCN3Cc2ccoc2)ccn1 | 10.8% |
| CN(CCCc1ccccc1)C(=O)c1ccccc1NCC(=O)O | -6.96% |
| CC(c1cc(O)nc(NC2CCCC2)n1)n1ncc2ccccc2c1=O (stereo not given) | 22.9% |
| c1ccc(-c2cc(CN3CCCC(Cn4cncn4)C3)on2)cc1 (stereo not given) | -15.9% |
| CC(C)c1cc(C2CCCN2C(=O)CN2C(=O)OC(C)(C)C2=O)no1 (stereo not given) | -7.71% |
| Cc1cc(=O)c(C(=O)Nc2cccc(CCN3CCCC3)c2)c[nH]1 | 7.49% |
| CN1CC2(CCN(C(=O)Cn3ncc4ccccc4c3=O)CC2)OC1=O | -2.96% |
| Cc1cc(CN2C[C@H](OCC3CCOCC3)[C@H]3COC[C@H]32)oc1C | 6.88% |
| Cc1ccc(CC(=O)NCCCNS(C)(=O)=O)cc1 | 3.1% |
| CCn1cnnc1CNC(=O)NCC(C(C)C)N1CCOCC1 (stereo not given) | 13.5% |
| COCC(=O)NCc1cc2n(n1)CCCN(CCCC1CCCC1)C2 | -5.01% |
| O=C([C@@H]1CC[C@@H]2[C@@H](CCN2Cc2ccncc2)O1)N1CCCCO1 | -3.75% |
| O=C(c1cccc(Cl)c1)C1CCCN(c2nnc(C3CCC3)o2)C1 (stereo not given) | 0.409% |
| Cc1ccc2c(n1)N(Cc1cccnc1)CCN(Cc1cnn(C)c1)C2 | 9.12% |
| CC(CNC(=O)c1cc(Cn2cnc3ccccc32)[nH]n1)N1CCCC1 (stereo not given) | -4.62% |
| Cc1nc(C)n(CC(C)C(=O)N2CCCN(C3CCCC3)CC2)n1 (stereo not given) | -0.103% |
| CNC(=O)c1cc(-n2ccnc2-c2cnc(N(C)C)nc2)ccc1OC | -6.91% |
| Cc1cc(C)cc(CN2CCCC2c2noc(C)n2)c1 (stereo not given) | 9.86% |
| O=C(c1cnn(-c2ccccc2)c1)N1CCN(c2cnccn2)CC1 | 5.37% |

| SMILES | cytotoxicity at 10 µM |
| --- | --- |
| c1ccc(NCc2cn3c(n2)CN(Cc2cccnc2)CC3)nc1 | 1.52% |
| Cc1cc(C)cc(-c2cc(C3CCOC3)c(C#N)c(N)n2)c1 (stereo not given) | 1.44% |
| O=C(O)[C@]12CCCN(CC3CCOC3)C[C@H]1CN(c1ncccn1)C2 (stereo not given in full) | -104% |
| Cc1cc(CCC2CN(CC3(O)CCCCC3)CCO2)ncn1 (stereo not given) | 2.97% |
| CC1COCCN1C(=O)COc1ccc(Oc2ccccn2)cc1 (stereo not given) | -8.87% |
| CC(C)c1nc(C2CCCN2c2cnc3cc(F)c(F)cc3n2)no1 (stereo not given) | 5.18% |
| COCCn1cnnc1CCn1ccnc1-c1ccccc1Cl | -8.25% |
| Cc1ccc(Oc2ncccc2CNC(=O)NC2CCCCC2)cn1 | -3.01% |
| Cc1cn2c(=O)c(-c3ccnc(N[C@@H](C)CO)n3)cnc2s1 | -13.7% |
| NC(=O)C1(Cc2ccccc2-c2cncnc2)CCCNC1 (stereo not given) | 3.35% |
| Cc1nc(CN(C)C2CCN(Cc3nc(C4CC4)no3)C2)no1 (stereo not given) | -5.29% |
| CC(C)(O)CN1CCN(C(=O)c2cnn(-c3ccccc3F)c2)CC1 | -3.8% |
| O=C1N(c2cccnc2)CCC12CCCN(Cc1ccoc1)C2 (stereo not given) | -1.6% |
| CC(C(=O)O)N1CC2(CCC1=O)CCN(CCc1ccccc1)CC2 (stereo not given) | -0.503% |
| CN1C(=O)C(C)(C)COc2cc(NS(=O)(=O)c3ccccc3)ccc21 | -7.89% |
| CC(=O)Nc1cccc(C(C)NCC2CCS(=O)(=O)CC2)c1 (stereo not given) | 0.224% |
| CC(C)CS(=O)(=O)Nc1ccc2c(c1)OCC(C)(C)C(=O)N2C | -0.123% |
| CN(Cc1ccsc1)C(=O)c1cccc(S(=O)(=O)NC(C)(C)C)c1 | -8.03% |
| O=C1OCCN1Cc1cc(C(F)(F)F)ccc1F | -5.52% |
| CC(C(=O)Nc1cccc(N2CCCCC2)c1)n1cncn1 (stereo not given) | -7.3% |
| CC(Oc1ccc2c(c1)OCO2)C(=O)N1CCC(N2CCOCC2)CC1 (stereo not given) | -13.5% |
| FC(F)CN1CCC(NCc2ccc(-n3cccn3)nc2)CC1 | 10.6% |

| SMILES | cytotoxicity at 10 µM |
| --- | --- |
| CC(=O)N1CCC(C(=O)NC2CCc3nccn3C2)CC1 (stereo not given) | -13.4% |
| Cc1cn2cc(-c3nc4c([nH]3)CCCNC4=O)nc2s1 | 5.48% |
| C=C(C)CN1CCC(NC(=O)NCCc2cccc(C(N)=O)c2)CC1 | 11.4% |
| CCc1nc(Cn2c(=O)n(C)c3ccccc32)no1 | -45.1% |
| CC(C)(C)c1cnc(CN2CCC(CN3CCOCC3)CC2)o1 | 3.63% |
| CC(C)NC(=O)[C@H]1C[C@@H]2[C@@H](C1)OCCN2Cc1cccnc1 | 2.39% |
| O=C1CC(c2cccs2)Cc2[nH]c(=O)c(C(=O)NC3CCCC3)cc21 (stereo not given) | 80.5% |
| NC(=O)c1cccc(CNCC=Cc2ccccc2)c1 | 5.62% |
| NC(=O)c1cn[nH]c1C1CCCN1C(=O)c1ccccc1 (stereo not given) | 0.00505% |
| CN(CC(F)(F)F)C(=O)Cn1cc(NC(=O)C(C)(C)C)cn1 | 3.04% |
| O=C(c1ccc(O)nc1)N1CCN(C(=O)c2ccc(F)c(F)c2)CC1 | -10.3% |
| COc1c(CNCc2ccnc(N3CCOCC3)c2)c(C)nn1C | -1.82% |
| CN1C(=O)CC(C(=O)O)C12CCN(c1ccc3c(n1)CCCC3)CC2 (stereo not given) | 2.78% |
| Cc1ccc(C)c(OC(C)C(=O)NCc2cccnc2)c1 (stereo not given) | 2.13% |
| O=C(c1ccc2c(c1)OCO2)N1CCCC(n2ccnc2)C1 (stereo not given) | -7.6% |
| FC(F)(F)c1cccc(OC2CCN(Cc3ncc[nH]3)CC2)c1 | -2.45% |
| Cc1c(NCc2cccnc2)cccc1C(=O)N1CCC(N(C)C)C1 (stereo not given) | 14.1% |
| O=C(NCc1nncn1-c1ccccc1)C1CCCC1 | -11.5% |
| CC(C)c1nc(CN2CCCC2Cn2cccn2)no1 (stereo not given) | -0.121% |
| CC(C)(C)CN1Cc2cc3c(cc2NCCC1=O)OCO3 | -84.3% |
| O=C(O)c1nnn(-c2ccc(C(F)(F)F)cc2)c1-c1ccncc1 | 7.33% |
| CO[C@H]1CCN(Cc2cccc(C)n2)[C@@H]2CN(Cc3cccnc3)C[C@H]12 | -11.3% |
